Assay results taken from ChEMBL document CHEMBL1153628, “HCV NS5B polymerase inhibitors 2: Synthesis and in vitro activity of (1,1-dioxo-2H-[1,2,4]benzothiadiazin-3-yl) azolo[1,5-a]pyridine and azolo[1,5-a]pyrimidine derivatives” (Bioorg Med Chem Lett, 2009).
pEC50, pIC50: −log10 of the molar value.

Tests used:
[1] = Cytotoxicity against human HuH7 cells; type: cell-based, Huh-7
In short: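 Huh-7 cells stably carrying luc/neo ET replicon, grown in DMEM with 10% fetal calf serum, seeded at 5 × 10³ cells/well. DMSO serial dilutions were added ~24 h after plating (final DMSO 1%), with exposure for 46–50 h. Luminescence vs log concentration was fitted to a 4-parameter logistic to give EC50 and CC50.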

[2] = Inhibition of HCV isolate HC-J4 NS5B deltaC21 polymerase; parameters: species or system Hepatitis C virus isolate HC-J4
In short: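 Inhibitor was preincubated 5 min, then 250 nM 5′-biotin-rU₁₂ primer, poly-rA template, UTP and ³H-UTP were added (5% DMSO). After 2 h, SPA beads/EDTA stop, then CsCl for 1 h, then scintillation count. IC50 by 4-parameter logistic fit.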

Hepatitis C virus = assay: Antiviral activity against HCV 1b infected in human Huh7 cells after 46-50 hrs by luc/neo ET replicon assay; conditions: genotype 1b, Huh-7, 46-50 h

| pIC50 [2] | pEC50 (Hepatitis C virus) | Structure (SMILES) | CC50 [1] |
| --- | --- | --- | --- |
| > 8.30 | 6.82 | CC(C)CC[C@@]1(C)C(=O)C(C2=NS(=O)(=O)c3cc(NS(C)(=O)=O)ccc3N2)=C(O)c2cccn21 | 19.5 µM |
| 6.82 | 5.31 | CC(C)CC[C@]1(C)C(=O)C(C2=NS(=O)(=O)c3cc(NS(C)(=O)=O)ccc3N2)=C(O)c2cccn21 | 170 µM |
| > 8.30 | 5.96 | CC(C)CCC1(C)C(=O)C(C2=NS(=O)(=O)c3cc(NS(C)(=O)=O)ccc3N2)=C(O)c2ccnn21 (centres undefined) | > 100 µM |
| > 8.30 | 5.40 | CS(=O)(=O)Nc1ccc2c(c1)S(=O)(=O)N=C(c1c(O)n3nccc3n(Cc3ccccc3)c1=O)N2 | > 100 µM |
| > 8.30 | 6.26 | CC(C)CCn1c(=O)c(C2=NS(=O)(=O)c3cc(NS(C)(=O)=O)ccc3N2)c(O)n2nccc12 | > 100 µM |
| > 8.30 | 5.77 | Cc1cc2n(CCC(C)C)c(=O)c(C3=NS(=O)(=O)c4cc(NS(C)(=O)=O)ccc4N3)c(O)n2n1 | > 100 µM |
| > 8.30 | 6.26 | CC(C)CCn1c(=O)c(C2=NS(=O)(=O)c3cc(NS(C)(=O)=O)ccc3N2)c(O)n2ccnc12 | > 1 µM |
| > 8.30 | 5.18 | CC(C)CCC1(C)C(=O)C(C2=NS(=O)(=O)c3cc(NS(C)(=O)=O)ccc3N2)=C(O)c2cncn21 (centres undefined) | > 100 µM |
| > 8.30 | 6.64 | CC(C)CCC1(C)C(=O)C(C2=NS(=O)(=O)c3cc(NS(C)(=O)=O)ccc3N2)=C(O)c2cccn21 (centres undefined) | > 100 µM |
| > 8.30 | 4.92 | CS(=O)(=O)Nc1ccc2c(c1)S(=O)(=O)N=C(c1c(O)n3nccc3n(Cc3ccc(F)cc3)c1=O)N2 | > 100 µM |
| 7.74 | < 4.00 | CS(=O)(=O)Nc1ccc2c(c1)S(=O)(=O)N=C(c1c(O)n3nccc3n(CCc3ccc(F)cc3)c1=O)N2 | > 100 µM |
| > 8.30 | 5.17 | CC(C)CCn1c(=O)c(C2=NS(=O)(=O)c3cc(NS(C)(=O)=O)ccc3N2)c(O)n2ncnc12 | > 100 µM |
| 8.05 | < 4.70 | CC(C)CCn1c(=O)c(C2=NS(=O)(=O)c3cc(NS(C)(=O)=O)ccc3N2)c(O)n2nc(C3CC3)cc12 | > 100 µM |
